Molecules are shown by their SMILES. Active and inactive are the calls of the source. The rule behind the calls is not given here.

In test [1] the test system is Mus musculus. In words: Antiinflammatory activity in Swiss mouse assessed as reduction in dextran-induced paw edema at 10 mg/kg, po treated 1 hr prior to dextran challenge and measured every 60 mins for 4 hrs by plethysmometer analysis. Format: functional, organism-based. An outline of the steps: (§1)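 Swiss mice were given an oral dose in saline + 5% DMSO 1 h before intraplantar 0.2% dextran (50 μL) into the right hind paw. Paw volume was measured by plethysmometer every 60 min up to 4 h, as the difference from the contralateral saline paw.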

In test [2] the test system is Mus musculus. In words: Antiinflammatory activity in Swiss mouse assessed as inhibition of bradykinin-induced paw edema at 0.5 mg/kg, po treated 1 hr prior to bradykinin challenge measured after 15 to 90 mins by plethysmometer analysis. It counts as functional, organism-based. Summed up: (§2)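 Mice were given captopril 5 mg kg–1 1 h before the bradykinin challenge to block kininases. Oral dosing (vehicle saline + 5% DMSO) preceded intraplantar bradykinin (10 nmol, 50 μL) into the right hind paw by 1 h. Plethysmometer readings at 15, 30, 60 and 90 min, relative to the contralateral paw.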

The test system of test [3] is Mus musculus. In words: Antiinflammatory activity against carrageenan-induced air pouch inflammatory Swiss mouse model assessed as inhibition of PMNL cell migration in air pouch at 120 mg/kg, po treated 1 hr prior to carrageenan administration and measured after 6 hrs relative to control. It counts as functional.
The test system of test [4] is Mus musculus. In words: Antiinflammatory activity against carrageenan-induced air pouch inflammatory Swiss mouse model assessed as IL-1beta level in air pouch exudate at 15 mg/kg, po treated 1 hr prior to carrageenan administration and measured after 6 hrs by sandwich ELISA (reference value: 564.06 pg/ml). It counts as functional. In general terms: ELISA stands for enzyme-linked immunosorbent assay.

The test system of test [5] is Mus musculus. In words: Antiinflammatory activity in Swiss mouse assessed as inhibition of histamine-induced paw edema at 15 mg/kg, po treated 1 hr prior to histamine challenge measured after 15 mins by plethysmometer analysis. Format: functional, organism-based. Summed up:
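Swiss mice were dosed at 15 mg kg–1 orally in saline + 5% DMSO 1 h before injection of histamine (100 μg, 50 μL) into the right hind paw. Paw volume was measured by plethysmometer at 15, 30, 60 and 90 min, relative to the contralateral saline paw.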

The test system of test [6] is Mus musculus. Kind of test: Antiinflammatory activity against carrageenan-induced air pouch inflammatory Swiss mouse model assessed as number of polymorphonuclear leucocytes in air pouch at 120 mg/kg, po treated for 1 hr prior to carrageenan administration and measured after 6 hrs (reference value: 13.76 +/- 0.55X10'6/ml). Format: functional.
In test [7] the test system is Mus musculus. In words: Antiinflammatory activity in Swiss mouse assessed as reduction in BthTX-2-induced paw edema at 15 mg/kg, po treated 1 hr prior to BthTX-2 challenge measured after 15 to 45 mins by plethysmometer analysis. Format: functional, organism-based.
Test [8] concerns Mus musculus. Kind of test: Antiinflammatory activity in Swiss mouse assessed as inhibition of 5-HT-induced paw edema at 15 mg/kg, po treated 1 hr prior to 5-HT challenge measured after 30 mins by plethysmometer analysis. Format: functional, organism-based. Summed up: (§3)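 Male Swiss mice received 15 mg kg–1 p.o. (saline + 5% DMSO) 1 h before intraplantar 5-HT (100 μg in 50 μL) into the right hind paw. Plethysmometer readings at 15, 30, 60 and 90 min. Edema expressed as volume difference from the contralateral saline paw.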

The test system of test [9] is Mus musculus. Kind of test: Antiinflammatory activity against carrageenan-induced air pouch inflammatory Swiss mouse model assessed as number of polymorphonuclear leucocytes in air pouch at 60 mg/kg, po treated for 1 hr prior to carrageenan administration and measured after 6 hrs (reference value: 13.76 +/- 0.55X10'6/ml). Format: functional.
Test [10] deals with Mus musculus. Kind of test: Antiinflammatory activity against carrageenan-induced air pouch inflammatory Swiss mouse model assessed as number of polymorphonuclear leucocytes in air pouch at 30 mg/kg, po treated for 1 hr prior to carrageenan administration and measured after 6 hrs (reference value: 13.76 +/- 0.55X10'6/ml). Format: functional.
Test [11] deals with Mus musculus. Kind of test: Antiinflammatory activity against carrageenan-induced air pouch inflammatory Swiss mouse model assessed as number of polymorphonuclear leucocytes in air pouch at 15 mg/kg, po treated for 1 hr prior to carrageenan administration and measured after 6 hrs (reference value: 13.76 +/- 0.55X10'6/ml). It counts as functional.
Test [12] concerns Mus musculus. In words: Antiinflammatory activity against carrageenan-induced paw edema in Swiss mouse assessed as reduction in paw edema at 15 mg/kg, po administered 1 hr prior to carrageenan challenge and measured after 2 to 6 hrs by plethysmometric analysis. Format: functional, organism-based. Summed up: (§4)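 Male Swiss mice (25–30 g, fasted 8 h), dosed orally in saline + 5% DMSO 1 h before 50 μL 1% carrageenan into the right hind paw. Paw volume read by plethysmometer before challenge and at 2, 4 and 6 h. Edema taken as the volume difference from the saline-injected contralateral paw. Two-way ANOVA with Tukey.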

For test [13], the system named is Mus musculus. In words: Antiinflammatory activity in Swiss mouse assessed as inhibition of acetic acid-induced increase in vascular permeability at 15 mg/kg, po treated 1 hr prior to acetic acid challenge and measured after 30 mins by Evans blue dye based assay. Format: functional, organism-based. An outline of the steps: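 Male Swiss mice received 15 mg kg–1 p.o. or vehicle (saline + 5% DMSO). After 1 h, under ketamine/xylazine (8:2 v/v, i.p.), 0.2 mL 1% Evans blue was given retro-orbitally, then 0.5 mL 1% acetic acid i.p. At 30 min the peritoneal cavity was washed with saline; exudate was centrifuged (2000 rpm, 10 min) and supernatant absorbance read at 610 nm.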

Test [14] has as its system Mus musculus. Kind of test: Antiinflammatory activity in Swiss mouse assessed as reduction in dextran-induced paw edema at 15 mg/kg, po treated 1 hr prior to dextran challenge and measured every 60 mins for 4 hrs by plethysmometer analysis. Format: functional, organism-based. An outline of the steps: as §1
Test [15] concerns Mus musculus. In words: Antiinflammatory activity against carrageenan-induced air pouch inflammatory Swiss mouse model assessed as inhibition of PMNL cell migration in air pouch at 60 mg/kg, po treated 1 hr prior to carrageenan administration and measured after 6 hrs relative to control. It counts as functional.
The test system of test [16] is Mus musculus. Kind of test: Antiinflammatory activity against carrageenan-induced air pouch inflammatory Swiss mouse model assessed as TNF-alpha level in air pouch exudate at 15 mg/kg, po treated 1 hr prior to carrageenan administration and measured after 6 hrs by sandwich ELISA (reference value: 425.17 pg/ml). Format: functional.
Test [17] relates to Mus musculus. In words: Antiinflammatory activity in Swiss mouse assessed as reduction in compound 48/80-induced paw edema at 15 mg/kg, po treated 1 hr prior to compound 48/80 challenge measured after 15 to 30 mins by plethysmometer analysis. It counts as functional, organism-based.
Test [18] has as its system Mus musculus. In words: Antiinflammatory activity against carrageenan-induced air pouch inflammatory Swiss mouse model assessed as inhibition of PMNL cell migration in air pouch at 30 mg/kg, po treated 1 hr prior to carrageenan administration and measured after 6 hrs relative to control. Format: functional.
Test [19] deals with Mus musculus. In words: Antiinflammatory activity in Swiss mouse assessed as reduction in bradykinin-induced paw edema volume at 15 mg/kg, po treated 1 hr prior to bradykinin challenge measured after 15 to 30 mins by plethysmometer analysis. It counts as functional, organism-based. An outline of the steps:
as §2

In test [20] the test system is Mus musculus. Kind of test: Antiinflammatory activity against carrageenan-induced air pouch inflammatory Swiss mouse model assessed as inhibition of PMNL cell migration in air pouch at 15 mg/kg, po treated 1 hr prior to carrageenan administration and measured after 6 hrs relative to control. Format: functional.
In test [21] the test system is Mus musculus. In words: Antiinflammatory activity in Swiss mouse assessed as reduction in dextran-induced paw edema at 15 mg/kg, po treated 1 hr prior to dextran challenge and measured after 3 to 4 hrs by plethysmometer analysis. It counts as functional, organism-based. An outline of the steps:
as §1

The subject of test [22] is Mus musculus. In words: Antiinflammatory activity in Swiss mouse assessed as inhibition of 5-HT-induced paw edema assessed as reduction in paw volume at 15 mg/kg, po treated 1 hr prior to 5-HT challenge and measured after 15 to 90 mins by plethysmometer analysis. Format: functional, organism-based. Summed up: as §3
The test system of test [23] is Mus musculus. In words: Antiinflammatory activity against carrageenan-induced air pouch inflammatory Swiss mouse model assessed as TNF-alpha level in air pouch exudate at 10 mg/kg, po treated 1 hr prior to carrageenan administration and measured after 6 hrs by sandwich ELISA (reference value: 425.17 pg/ml). It counts as functional.
For test [24], the system named is Mus musculus. Kind of test: Antiinflammatory activity against carrageenan-induced air pouch inflammatory Swiss mouse model assessed as IL-1beta level in air pouch exudate at 10 mg/kg, po treated 1 hr prior to carrageenan administration and measured after 6 hrs by sandwich ELISA (reference value: 564.06 pg/ml). It counts as functional.
In test [25] the test system is Mus musculus. In words: Antiinflammatory activity against carrageenan-induced paw edema in Swiss mouse assessed as reduction in paw edema at 10 mg/kg, po administered 1 hr prior to carrageenan challenge and measured after 2 to 6 hrs by plethysmometer analysis. It counts as functional, organism-based. Summed up: as §4
Test [26] has as its system Mus musculus. Kind of test: Antiinflammatory activity against carrageenan-induced air pouch inflammatory Swiss mouse model assessed as number of polymorphonuclear leucocytes in air pouch at 10 mg/kg, po treated for 1 hr prior to carrageenan administration and measured after 6 hrs (reference value: 13.76 +/- 0.55X10'6/ml). Format: functional.
Test [27] has as its system Mus musculus. In words: Antiinflammatory activity against carrageenan-induced air pouch inflammatory Swiss mouse model assessed as inhibition of PMNL cell migration in air pouch at 10 mg/kg, po treated 1 hr prior to carrageenan administration and measured after 6 hrs relative to control. Format: functional.

Consider `CN1CCC(=C2c3ccccc3C=Cc3ccccc32)CC1`, for which the result in [1] was Active.

Take `C[C@@H]1C[C@H]2[C@@H]3CCC4=CC(=O)C=C[C@]4(C)[C@@]3(F)[C@@H](O)C[C@]2(C)[C@@]1(O)C(=O)CO`: the inhibition result in [2] is “Active”.

Consider `O=C(N/N=C\c1ccc(Cl)cc1)C1=NO[C@@H]2[C@H]1CCN2C(=O)c1ccc(Cl)cc1` (racemic), for which the inhibition in vivo at 120 mg/kg in [3] came to 56%. Moreover, the Activity in [4] amounted to 323.11 pg/mL; in test [6] it was 6.1 ×10⁶ /ml; in test [9], 5.94 ×10⁶ /ml; in test [10], 4.97 ×10⁶ /ml; in test [11], 3.33 ×10⁶ /ml; in test [16], 271.6 pg/mL. The inhibition entry in test [5], in [8], in [13] and in [17] was “Active” in each case. Also, the outcome in [7], in test [12], in test [14] and in test [19] was Active. Further, the inhibition in vivo at 60 mg/kg in test [15] is 57%. The inhibition in vivo at 30 mg/kg in test [18] was determined as 64%. In test [20], the inhibition in vivo at 15 mg/kg came out at 76%.

For `COc1ccc(/C=N\NC(=O)C2=NO[C@@H]3[C@H]2CCN3C(=O)c2ccc([N+](=O)[O-])cc2)cc1` (racemic), the inhibition in vivo at 120 mg/kg in [3] was 8%. Further, the Activity in [4] was 358.28 pg/mL; in [6] it was 12.72 ×10⁶ /ml; in test [9] it was 8.98 ×10⁶ /ml; in test [10], 6.72 ×10⁶ /ml; in [11] it was 4.6 ×10⁶ /ml; in test [16] it was 305.88 pg/mL. In addition, the inhibition result in [5], in test [13], in test [17] and in test [22] was “Active” each time. Besides, the result in [7], in test [21], in test [12] and in test [19] was Active. Besides, the inhibition in vivo at 60 mg/kg in test [15] was found to be 35%. The inhibition in vivo at 30 mg/kg in test [18] turned out to be 51%. Further, in test [20], the inhibition in vivo at 15 mg/kg came out at 67%.

With `COc1ccc2c(c1)c(CC(=O)O)c(C)n2C(=O)c1ccc(Cl)cc1` [INDOMETHACIN], the Activity in test [23] is 458.97 pg/mL; in [24], “<=329.81 pg/ml”; in test [26] it was 4.84 ×10⁶ /ml. Further, the result in test [25] was Active. For the same molecule, the inhibition in vivo at 10 mg/kg in test [27] was determined as 65%.

The inhibition in vivo is how much of the control response was suppressed.
